Assay [1] is described as follows: inhibitors of TNFa-induced NFkB p65 translocation, primary screen, imaging, HUVEC, MLSMR starter and 10KST1 sets (AID 438;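 active = inhibition above 20% together with a positive visual image hit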;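 note: compound added about 3h40 before a 20 min TNFalpha stimulation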;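 for inhibition: signal is the nuclear over cytoplasmic p65 intensity ratio per well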). The settings on record: HUVEC TNFa-induced p65 nuclear translocation; cell count: measured here: nuclei count (cytotoxicity indicator), at 2.08 µM; inhibition: at 2 µM, stronger effect = higher value, 0% TNFa-plus-vehicle, 100% no-TNFa wells.
Assay [2] can be described thus: endothelial E-selectin expression blockers – imaging, HUVEC, immunofluorescence, MLSMR starter and 10KST1 sets, primary screen (AID 487;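 active = visually confirmed hit in the image check and inhibition above 20%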;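 for inhibition: signal is fraction of cell area covered by stained E-selectin grains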;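 for nuclei count: 100% = median nuclei count of all wells on the same plate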). The settings on record: HUVEC TNFalpha-induced E-selectin immunofluorescence imaging, at 2 µM; inhibition: stronger effect = higher value; nuclei count: measured here: cell number, toxicity.
Assay [3] is described as follows: Primary imaging screen for DUSP6 inhibitors that restore phospho-Erk in transfected HeLa cells, chemical complementation (AID 609;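 active = compounds giving at least 50% inhibition in the cell-based MKP-3 phosphatase rescue imaging test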;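 for inhibition: phospho-Erk level distribution per well compared with pooled transfected vehicle control wells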). The settings on record: HeLa MKP-3 transfected, phospho-Erk imaging KS statistic, at 10 µM, cells stimulated with TPA for 15 min.
Assay [4] concerns the target Dual specificity protein phosphatase 6 (Homo sapiens) (UniProt Q16828). The description is as above. The settings on record: HeLa MKP-3 transfected, phospho-Erk imaging KS statistic; at 10 µM; stronger effect = higher value; cells stimulated with TPA for 15 min.
For assay [5], the target named is Voltage-gated potassium channel subunit beta-2 (Rattus norvegicus) (UniProt P62483). The assay can be described thus: inhibitors of rat Kvbeta2 reductase activity – biochemical, NADPH fluorescence, primary screen (AID 622;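 active = fluorescence slope higher than the sample average by over 3 SD, cut at about -0.22 in these data, passing the limit was not always enough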;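 note: slope of raw intensity against log time taken from 70 to 1610 s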). The settings on record: recombinant KvBeta, 4-cyanobenzaldehyde reduction, at 10 µM, stronger effect = higher value.
Voltage-gated potassium channel subunit beta-2 (Rattus norvegicus), sequence (P62483 whole entry, looked up): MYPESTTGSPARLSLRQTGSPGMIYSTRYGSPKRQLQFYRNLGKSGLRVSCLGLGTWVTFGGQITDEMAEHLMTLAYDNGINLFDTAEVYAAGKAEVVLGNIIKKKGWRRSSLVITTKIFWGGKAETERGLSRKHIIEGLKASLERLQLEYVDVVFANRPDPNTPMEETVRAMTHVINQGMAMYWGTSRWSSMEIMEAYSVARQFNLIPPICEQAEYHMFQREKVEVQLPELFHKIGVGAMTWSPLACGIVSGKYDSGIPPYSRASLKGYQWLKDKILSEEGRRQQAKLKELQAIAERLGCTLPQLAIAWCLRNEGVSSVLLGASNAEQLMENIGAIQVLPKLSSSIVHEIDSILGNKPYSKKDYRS
For assay [6] the target is unchanged. The assay can be described thus: enhancers of rat Kvbeta2 NADPH turnover – biochemical, NADPH fluorescence, primary screen (AID 623;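 active = NADPH fluorescence slope more negative than the mean of all samples by about 3 SD, 99.7% confidence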;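 note: fluorescence intensity change per second fitted from 20 to 320 s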). The settings on record: Recombinant KvBeta, NADPH fluorescence decrease slope, 10 min; at 10 µM; stronger effect = lower value.
Assay [7] addresses Alpha-2C adrenergic receptor (Homo sapiens) (UniProt P18825). The assay can be described thus: compounds altering alpha2C-coupled GIRK flux – cell-based, HEK293 alpha2C/GIRK1/2, thallium flux, primary screen (AID 624;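 active = fluorescence slope after compound addition differing from the mean of all screened samples at 99.7% confidence, in either direction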;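 note: slope of fluorescence ratio to pre-addition baseline per second over 15 to 24 s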). The following applies: thallium flux BTC fluorescence, at 10 µM, actives lie on both sides.
Assay [8] can be described thus: inhibitors of larval lipid processing in zebrafish, primary screen, whole organism, PED6 fluorescence, gall bladder and intestine (AID 686).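 Note: larvae 5 to 7 days old with five fish per well; signal comes from phospholipase A2 cleavage of quenched PED6 carried via bile; overnight exposure to compound and PED6 before scoring.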 The settings on record: Zebrafish larvae PED6 lipid processing, fluorescence scoring; screened at 20 µM (by protocol). The method in brief:
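Test system – live zebrafish larvae aged 5-7 days, whole organism · Buffer or medium – E3 fish medium · Reagent – quenched phospholipase substrate PED6, 100 nM final, ingested by larvae · Doses – 20 µM single dose · Incubation – overnight compound and PED6 incubation · Technique – visual fluorescence microscopy scoring of gall bladder, gut · Read-out basis – visual per-well fluorescence inhibition score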

Assay [9] in a line: loss of swimming-algae plug formation – whole organism, Chlamydomonas reinhardtii, WT vs cilia-less mutant, absorbance, 96-well, primary screen (AID 463189;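 active = inhibition at or above 50% relative to wild type and mutant plate controls; inactive = inhibition below 50%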;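 note: 0% = wild type cc124 cells in DMSO and 100% = ciliumless bld1 mutant cells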). The following applies: Chlamydomonas reinhardtii gravitaxis, OD600 absorbance, 2 days; at 10 µM; stronger effect = higher value.
The mark [10] stands for this setting: measured here: cell density z-score.
Where [11] appears, read: measured here: nuclear c-Myc green intensity z-score.
[12] abbreviates: measured here: nuclear pErk red intensity z-score, stronger effect = higher value.

Active and inactive are the calls of the source.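 Rule for the calls, unless noted: active = a full or partial loss of lipid-probe fluorescence in the fish gall bladder, intestine or both, judged by eye; inactive = no fluorescence loss, or compound toxic to the fish.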

Alpha-2C adrenergic receptor (Homo sapiens), sequence (P18825 whole entry, looked up): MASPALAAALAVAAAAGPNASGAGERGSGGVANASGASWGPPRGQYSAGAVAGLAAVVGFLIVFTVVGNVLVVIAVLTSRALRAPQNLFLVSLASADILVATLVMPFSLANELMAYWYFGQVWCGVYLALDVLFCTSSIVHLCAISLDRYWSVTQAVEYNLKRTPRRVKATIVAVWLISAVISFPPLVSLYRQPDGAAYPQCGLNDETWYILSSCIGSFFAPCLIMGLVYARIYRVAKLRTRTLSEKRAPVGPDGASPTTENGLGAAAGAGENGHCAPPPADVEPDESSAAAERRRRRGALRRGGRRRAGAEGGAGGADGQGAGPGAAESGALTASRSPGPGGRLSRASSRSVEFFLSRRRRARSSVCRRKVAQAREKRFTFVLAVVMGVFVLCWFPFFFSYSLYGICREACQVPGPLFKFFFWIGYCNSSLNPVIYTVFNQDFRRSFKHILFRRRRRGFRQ
Dual specificity protein phosphatase 6 (Homo sapiens), sequence (Q16828 whole entry, looked up): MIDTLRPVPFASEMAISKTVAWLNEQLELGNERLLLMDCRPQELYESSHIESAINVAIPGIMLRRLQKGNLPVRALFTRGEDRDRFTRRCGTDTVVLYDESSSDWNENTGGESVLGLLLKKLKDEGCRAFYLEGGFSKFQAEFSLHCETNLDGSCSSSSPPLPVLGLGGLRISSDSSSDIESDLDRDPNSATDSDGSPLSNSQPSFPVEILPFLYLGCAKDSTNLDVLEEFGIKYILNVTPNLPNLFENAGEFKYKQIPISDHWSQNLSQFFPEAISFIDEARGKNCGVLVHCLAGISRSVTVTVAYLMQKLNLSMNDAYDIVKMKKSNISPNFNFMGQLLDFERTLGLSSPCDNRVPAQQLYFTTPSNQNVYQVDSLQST

The inhibition is the relative decrease from the control value, in per cent. As for `Fc1ccccc1/C=N/n1cnnc1`, the cell count in assay [1] worked out at 540. In addition, the inhibition was -6.3% (inactive) in [1], -60.4% (inactive) in [2], 4.25% (inactive) in [4] and 5.22% (inactive) in assay [9]. In [2], the nuclei count was determined as 172%. For the same molecule, the z-score in [3] (setting [10]) is 0.728; in assay [3] (setting [11]), -0.356; in assay [3] (setting [12]) it was 0.425. Besides, the fluorescence slope in assay [5] was -0.297 (inactive). Also, the NADPH fluorescence slope in assay [6] is -6.2e-06 (inactive). Moreover, the slope in [7] is 0.00552 (inactive). Besides, in assay [8], the molecule was called inactive.

`COc1cc(C)nc(Oc2ccc(OCCOc3ccc(C)cc3)nn2)n1`: in [1], the cell count is 440. Further, the inhibition is -2.4% (inactive) in [1], -191% (inactive) in [2], 2.46% (inactive) in [4] and 3.2% (inactive) in assay [9]. In addition, in [2], the nuclei count was 163%. Besides, the z-score in [3] (setting [10]) is 0.149; in assay [3] (setting [11]), -0.102; in [3] (setting [12]) it was 0.972. Moreover, the fluorescence slope in assay [5] is -0.415 (inactive). Besides, the NADPH fluorescence slope in [6] is -3.1e-05 (inactive). Moreover, the slope in assay [7] is 0.00505 (inactive). Further, the result in [8] was inactive.

For the molecule `Cc1c(/C(O)=C2/C(=O)C(=O)N(CCCN3CCOCC3)C2c2ccncc2)cnn1-c1ccccc1` (stereo unspecified), the cell count in assay [1] is 518. The inhibition is 8.4% (inactive) in assay [1], -181% (inactive) in assay [2], 8.76% (inactive) in [4] and 15.5% (inactive) in assay [9]. In assay [2], this molecule returned a nuclei count of 149%. In addition, the z-score was 0.69 in [3] (setting [10]), 0.756 in assay [3] (setting [11]) and -0.189 in assay [3] (setting [12]). Further, the fluorescence slope in [5] was -0.552 (inactive). In addition, the NADPH fluorescence slope in assay [6] was -1.5e-05 (inactive). In addition, the slope in assay [7] is 0.00511 (inactive). Besides, in [8], the call was inactive.

Regarding `CCOC(=O)C(c1ccccc1)N1CCN(c2ccc(OC)cc2)CC1` (stereo unspecified), in [1], the cell count is 365. For the same molecule, the inhibition in assay [1] is -5.2% (inactive); in assay [2], -72.8% (inactive); in [4] it was 11.4% (inactive); in assay [9] it was -10% (inactive). The nuclei count in [2] came to 146%. Besides, the z-score is -0.336 in [3] (setting [10]), -0.989 in assay [3] (setting [11]) and -1.39 in [3] (setting [12]). Besides, the fluorescence slope in assay [5] was -0.422 (inactive). Also, the NADPH fluorescence slope in assay [6] was -0.000118 (inactive). Moreover, in [7], the slope is 0.00552 (inactive). Moreover, the result in [8] was inactive.

On to `COc1ccc2c(c1OC)C(=O)N1c3ccccc3C(=O)N(c3ccccc3)C21` (stereo unspecified), for which the cell count in assay [1] was 475. The inhibition in [1] was -9.6% (inactive); in assay [2], -84.9% (inactive); in assay [4] it was 2.46% (inactive); in [9] it was 3.79% (inactive). In addition, the nuclei count in assay [2] came out at 169%. In addition, the z-score in assay [3] (setting [10]) was 0.407; in [3] (setting [11]), -0.0149; in assay [3] (setting [12]), -0.273. Moreover, the fluorescence slope in assay [5] is -0.319 (inactive). Besides, in assay [6], the NADPH fluorescence slope is -5.5e-06 (inactive). In addition, the slope in [7] is 0.00449 (inactive). Also, the call in [8] was inactive.

As to `COc1ccc(CCNC(=O)c2ccc(=O)[nH]n2)cc1OC`, the cell count in assay [1] was determined as 452. The inhibition in assay [1] is -9.3% (inactive); in assay [2], -124% (inactive); in [4], 7.48% (inactive); in [9] it was 1.24% (inactive). For the same molecule, the nuclei count in [2] worked out at 113%. The results for the z-score in assay [3] (setting [10]), in assay [3] (setting [11]) and in [3] (setting [12]) were -0.121, -0.331 and -0.384, respectively. Also, in assay [5], the fluorescence slope is -0.517 (inactive). In addition, the NADPH fluorescence slope in assay [6] was -0.000115 (inactive). Also, the slope in assay [7] was 0.00414 (inactive). In addition, the result in assay [8] was inactive.

Regarding `CCCOc1ccc(/C(O)=C2/C(=O)C(=O)N(CCN(C)C)C2c2ccc(OC)c(OC)c2)cc1` (stereo unspecified), the cell count in [1] came out at 461. The inhibition is -7.3% (inactive) in [1], -136% (inactive) in assay [2], 6.04% (inactive) in assay [4] and 8% (inactive) in [9]. The same molecule came in with a nuclei count in assay [2] of 167%. The results for the z-score in assay [3] (setting [10]), in [3] (setting [11]) and in [3] (setting [12]) were -0.67, 0.995 and 0.868, respectively. For the same molecule, the fluorescence slope in [5] was -0.411 (inactive). Also, the NADPH fluorescence slope in assay [6] was -6.1e-05 (inactive). Also, in assay [7], the slope was 0.00495 (inactive). Further, in assay [8], the result was inactive.

Values taken from PubChem BioAssay.
